Assay results: ChEMBL document CHEMBL1157825, “1-(2-Ethoxyethyl)-1H-pyrazolo[4,3-d]pyrimidines as potent phosphodiesterase 5 (PDE5) inhibitors” (Bioorg Med Chem Lett, 2010)

Assay: Volume of distribution at steady state in Beagle dog at 0.2 to 0.5 mg/kg, iv
Type: ADME, organism-based, Canis lupus familiaris
Design: dose 0.2-0.5 mg/kg, route intravenous
Conditions: in vivo, read-out: Vdss
How it was run: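 Single IV dose of 0.2–0.5 mpk given to 10 kg beagles. Half-life reported in h, clearance in mL/min/kg and Vdss in L/kg.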
Work on `CCOCCn1nc(CC)c2nc(N3CCN(C)CC3)nc(Nc3cc(C)ccn3)c21` yielded a Vd of 11.4 L/kg.
`CCOCCn1nc(CC)c2nc(N3CCC(C(=O)O)CC3)nc(Nc3cc(C)ccn3)c21` showed a Vd of 3.8 L/kg.
In the case of `CCOCCn1nc(CC)c2nc(N3CCC(N)CC3)nc(Nc3cc(C)ccn3)c21`, the Vd is reported as 50.4 L/kg.
